In assay [1] the test system is J774. Briefly: Inhibition of 5'-CTATCTGACGTTCTCTGT-3'-activated NF-kappaB activity in mouse J774 cells at 2.5 ug/ml after 1 hr by EMSA. The assay is classed as cell-based. Put shortly:
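J774 murine macrophages were grown in DMEM with 10% FBS and antibiotics, plated at 5 × 10^6 cells/well, and co-incubated for 1 h with the agonist ODN (0.5 µg/mL) and test ODN (2.5 µg/mL). Nuclear extracts were prepared and NF-κB binding was analysed by EMSA on native polyacrylamide gels with autoradiography.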
On the technique in general: Mobility shift assays separate free from complexed probe on a gel.

Assay [2] relates to J774. The assay can be described thus: Activation of NF-kappaB in mouse J774 cells at 2.5 ug/ml after 1 hr by EMSA. The assay is classed as cell-based. Put shortly: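 Murine J774 macrophages in DMEM with 10% FBS and antibiotics, plated at 5×10^6 cells/well. ODNs were given alone or together for 1 h. For inhibition, the agonist ODN at 0.5 μg/mL was co-incubated with the modified ODN at 2.5 μg/mL. Nuclear extracts were resolved by EMSA on native polyacrylamide gels and read by autoradiography.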

Assay [3] concerns Splenocyte. The assay can be described thus: Immunostimulatory activity in C57BL/6 mouse splenocytes assessed as induction of IL12 secretion at 2 to 10 ug/ml after 24 hrs by sandwich ELISA. The assay is classed as functional, cell-based. Put shortly:
(§1)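 C57BL/6 splenocytes (mice 5–8 weeks) at 5 × 10^6 cells/mL in RPMI complete medium. ODNs dissolved in PBS were added and the cells incubated at 37 °C for 24 h. Supernatant IL-12 or IL-6 was measured by sandwich ELISA. Runs were done two or three times, in duplicate per concentration.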
(In general: ELISA stands for enzyme-linked immunosorbent assay.)

Assay [4] concerns Mus musculus. Briefly: Immunostimulatory activity in C57BL/6 mouse assessed as inhibition of 5'-CTATCTGACGTTCTCTGT-3'-induced TNFalpha production in serum at 2 mg/kg, sc administered 24 hrs prior to 5'-CTATCTGACGTTCTCTGT-3' challenge measured after 2 hrs by Luminex multiplex assay. Type of assay: functional, organism-based. Further details: dose 2 mg/kg. Put shortly:
(§2)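 C57BL/6 mice received 2 mg/kg ODN sc in one flank. After 24 h, the TLR9 agonist ODN was given at 0.5 mg/kg sc in the opposite flank. Blood was drawn 2 h later and serum cytokines/chemokines were quantified by Luminex multiplex assay. Percent inhibition was taken against the agonist alone. Representative of three experiments.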

Assay [5] deals with Mus musculus. The assay can be described thus: Immunostimulatory activity in C57BL/6 mouse assessed as inhibition of 5'-CTATCTGACGTTCTCTGT-3'-induced MIP-1alpha production in serum at 2 mg/kg, sc administered 24 hrs prior to 5'-CTATCTGACGTTCTCTGT-3' challenge measured after 2 hrs by Luminex multiplex assay. The assay is classed as functional, organism-based. Further details: dose 2 mg/kg. In outline:
as §2

Assay [6] deals with T1, Toll-like receptor 9 (Mus musculus) (UniProt Q9EQU3).
T1 sequence (whole entry): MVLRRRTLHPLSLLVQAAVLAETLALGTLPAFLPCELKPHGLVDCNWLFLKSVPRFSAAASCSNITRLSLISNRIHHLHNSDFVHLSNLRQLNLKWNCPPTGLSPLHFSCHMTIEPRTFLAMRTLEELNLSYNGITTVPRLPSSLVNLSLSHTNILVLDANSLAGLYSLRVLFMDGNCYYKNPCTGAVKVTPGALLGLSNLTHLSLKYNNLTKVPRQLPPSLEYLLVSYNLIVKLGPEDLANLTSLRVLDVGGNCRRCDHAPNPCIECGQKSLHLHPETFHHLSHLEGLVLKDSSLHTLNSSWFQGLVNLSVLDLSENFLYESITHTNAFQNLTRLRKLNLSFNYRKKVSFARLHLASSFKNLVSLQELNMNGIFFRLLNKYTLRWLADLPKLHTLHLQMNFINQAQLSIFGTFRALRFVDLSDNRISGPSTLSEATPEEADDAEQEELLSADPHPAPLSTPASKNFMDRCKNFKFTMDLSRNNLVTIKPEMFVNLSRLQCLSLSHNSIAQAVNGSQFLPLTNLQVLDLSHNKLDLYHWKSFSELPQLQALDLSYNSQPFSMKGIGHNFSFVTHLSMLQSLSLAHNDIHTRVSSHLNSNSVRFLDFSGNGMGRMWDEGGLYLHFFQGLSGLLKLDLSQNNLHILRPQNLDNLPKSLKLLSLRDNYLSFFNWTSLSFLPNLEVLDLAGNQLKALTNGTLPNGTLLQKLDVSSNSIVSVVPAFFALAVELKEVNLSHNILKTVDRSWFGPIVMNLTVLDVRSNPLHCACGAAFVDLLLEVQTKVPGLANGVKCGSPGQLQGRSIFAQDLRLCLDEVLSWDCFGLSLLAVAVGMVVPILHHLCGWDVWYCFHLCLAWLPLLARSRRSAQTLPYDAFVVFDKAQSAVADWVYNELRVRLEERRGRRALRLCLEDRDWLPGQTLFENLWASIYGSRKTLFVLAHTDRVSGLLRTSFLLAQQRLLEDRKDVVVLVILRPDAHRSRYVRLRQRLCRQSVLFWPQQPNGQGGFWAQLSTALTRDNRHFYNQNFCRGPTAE
Briefly: Activation of mouse TLR9 expressed in HEK293 cells assessed as NF-kappaB level at 0.3 ug/mL after 18 hrs by reporter gene assay. Type of assay: cell-based. Put shortly:
(§3)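 HEK293 cells stably expressing mouse TLR9 were transiently transfected with a SEAP reporter for 6 h, then stimulated with ODN at 0.1, 0.3 or 1 μg/mL for 18 h. Reporter expression is given as fold change in NF-κB activity over medium. Representative of two independent experiments.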

Assay [7] addresses T1, Toll-like receptor 9 (Mus musculus). Briefly: Activation of mouse TLR9 expressed in HEK293 cells assessed as NF-kappaB level at 0.1 ug/mL after 18 hrs by reporter gene assay. Type of assay: cell-based. In outline:
as §3
(In general: Reporter assays use an easily measured gene product as a stand-in for the process of interest.)

Assay [8] relates to Splenocyte. The assay can be described thus: Immunostimulatory activity in C57BL/6 mouse splenocytes assessed as induction of IL6 secretion at 2 to 10 ug/ml after 24 hrs by sandwich ELISA. Type of assay: functional, cell-based. Put shortly: as §1
Assay [9] relates to Mus musculus. Briefly: Immunostimulatory activity in C57BL/6 mouse assessed as inhibition of 5'-CTATCTGACGTTCTCTGT-3'-induced MCP1 production in serum at 2 mg/kg, sc administered 24 hrs prior to 5'-CTATCTGACGTTCTCTGT-3' challenge measured after 2 hrs by Luminex multiplex assay. Type of assay: functional, organism-based. Further details: dose 2 mg/kg. Put shortly:
as §2

Assay [10] addresses T1, Toll-like receptor 9 (Mus musculus). The assay can be described thus: Activation of mouse TLR9 expressed in HEK293 cells assessed as NF-kappaB level at 1 ug/mL after 18 hrs by reporter gene assay. The assay is classed as cell-based. In outline:
as §3

Assay [11] deals with Mus musculus. Briefly: Immunostimulatory activity in C57BL/6 mouse assessed as inhibition of 5'-CTATCTGACGTTCTCTGT-3'-induced IL10 production in serum at 2 mg/kg, sc administered 24 hrs prior to 5'-CTATCTGACGTTCTCTGT-3' challenge measured after 2 hrs by Luminex multiplex assay. Type of assay: functional, organism-based. Further details: dose 2 mg/kg. Put shortly:
as §2

In assay [12] the test system is Mus musculus. Briefly: Immunostimulatory activity in C57BL/6 mouse assessed as inhibition of 5'-CTATCTGACGTTCTCTGT-3'-induced KC production in serum at 2 mg/kg, sc administered 24 hrs prior to 5'-CTATCTGACGTTCTCTGT-3' challenge measured after 2 hrs by Luminex multiplex assay. Type of assay: functional, organism-based. Also on record: dose 2 mg/kg. Put shortly:
as §2

Molecules are shown by their SMILES. Active and inactive are the calls of the source. The calls are words filed in the database; no cut-off is given here.

For `COC1[C@H](n2cnc3c(N)ncnc32)O[C@H](COP(=O)(S)O[C@H]2C(OC)[C@H](n3cnc4c(=O)[nH]c(N)nc43)O[C@@H]2COP(=O)(S)O[C@H]2C[C@H](n3cc(C)c(=O)[nH]c3=O)O[C@@H]2COP(=O)(S)O[C@H]2C[C@H](n3ccc(N)nc3=O)O[C@@H]2COP(=O)(S)O[C@H]2C[C@H](n3cc(C)c(=O)[nH]c3=O)O[C@@H]2COP(=O)(S)O[C@H]2C[C@H](n3cnc4c(N)ncnc43)O[C@@H]2COP(=O)(S)O[C@H]2C[C@H](n3cc(C)c(=O)[nH]c3=O)O[C@@H]2COP(=O)(S)O[C@H]2C[C@H](n3ccc(N)nc3=O)O[C@@H]2CO)[C@H]1OP(=O)(S)OC[C@H]1O[C@@H](n2ccc(N)nc2=O)C[C@@H]1OP(=O)(S)OC[C@H]1O[C@@H](n2ccc(N)nc2=O)C[C@@H]1OP(=O)(S)OC[C@H]1O[C@@H](n2cc(C)c(=O)[nH]c2=O)C[C@@H]1OP(=O)(S)OC[C@H]1O[C@@H](n2cc(C)c(=O)[nH]c2=O)C[C@@H]1OP(=O)(S)OC[C@H]1O[C@@H](n2ccc(N)nc2=O)C[C@@H]1OP(=O)(S)OC[C@H]1O[C@@H](n2cc(C)c(=O)[nH]c2=O)C[C@@H]1OP(=O)(S)OC[C@H]1O[C@@H](n2ccc(N)nc2=O)C[C@@H]1OP(=O)(S)OC[C@H]1O[C@@H](n2cc(C)c(=O)[nH]c2=O)C[C@@H]1OP(=O)(S)OC[C@H]1O[C@@H](n2cnc3c(=O)[nH]c(N)nc32)C[C@@H]1OP(=O)(S)OC[C@H]1O[C@@H](n2cc(C)c(=O)[nH]c2=O)C[C@@H]1O` (some centres not stated), the outcome with J774 [1] and with J774 [2] was inactive.
With `Cc1cn([C@H]2C[C@H](OP(=O)(S)OC[C@H]3O[C@@H](n4ccc(N)nc4=O)C[C@@H]3OP(=O)(S)OC[C@H]3O[C@@H](n4cc(C)c(=O)[nH]c4=O)C[C@@H]3OP(=O)(S)OC[C@H]3O[C@@H](n4cc(C)c(=O)[nH]c4=O)C[C@@H]3OP(=O)(S)OC[C@H]3O[C@@H](n4ccc(N)nc4=O)C[C@@H]3OP(=O)(S)OC[C@H]3O[C@@H](n4cc(C)c(=O)[nH]c4=O)C[C@@H]3OP(=O)(S)OC[C@H]3O[C@@H](n4ccc(N)nc4=O)C[C@@H]3OP(=O)(S)OC[C@H]3O[C@@H](n4cc(C)c(=O)[nH]c4=O)C[C@@H]3OP(=O)(S)OC[C@H]3O[C@@H](n4cnc5c(=O)[nH]c(N)nc54)C[C@@H]3OP(=O)(S)OC[C@H]3O[C@@H](n4cc(C)c(=O)[nH]c4=O)C[C@@H]3O)[C@@H](COP(=O)(S)O[C@H]3C[C@H](n4cnc5c(N)ncnc54)O[C@@H]3COP(=O)(S)O[C@H]3C[C@H](n4cnc5c(=O)[nH]c(N)nc54)O[C@@H]3COP(=O)(S)O[C@H]3C[C@H](n4cc(C)c(=O)[nH]c4=O)O[C@@H]3COP(=O)(S)O[C@H]3C[C@H](n4ccc(N)nc4=O)O[C@@H]3COP(=O)(S)O[C@H]3C[C@H](n4cc(C)c(=O)[nH]c4=O)O[C@@H]3COP(=O)(S)O[C@H]3C[C@H](n4cnc5c(N)ncnc54)O[C@@H]3COP(=O)(S)O[C@H]3C[C@H](n4cc(C)c(=O)[nH]c4=O)O[C@@H]3COP(=O)(S)O[C@H]3C[C@H](n4ccc(N)nc4=O)O[C@@H]3CO)O2)c(=O)nc1N` (some centres not stated), the outcome (in the assay on Splenocyte [3]; in assay [6]; in [7]; in the assay with Splenocyte [8]; in [10]) was inactive. Also, the outcome in the assay on Mus musculus [4], with Mus musculus [5], in the assay on Mus musculus [9], with Mus musculus [11] and in the assay on Mus musculus [12] was Active.

The values are drawn from ChEMBL document CHEMBL1152452, “Modifications incorporated in CpG motifs of oligodeoxynucleotides lead to antagonist activity of toll-like receptors 7 and 9” (2009).
